Sampled rows, rich in hits. Any-hit rate of the full collection: about 2.8%.
ARFGAP1 inhibitor: inhibits rat ARF GTPase activating protein 1; Q62848; Arfgap1-stimulated ARF1 GTP hydrolysis, GDP FP detection; inhibition, % at 16.5 µM; 0.26% of 360,000 active; AID 651572;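 active = inhibition above a per-plate limit, mean inhibition of low control wells plus 3 SD, cut at about 25% in these data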;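 note: 0% = DMSO wells with enzyme and 100% = wells lacking Arfgap1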
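System: truncated rat Arfgap1 GAP domain / Medium: HEPES-based buffer, pH 7.5 / Also added: N-terminally truncated human ARF1-GTP substrate / Incubation: enzyme reaction 120 min at 25 °C after 20 min preincubation / Measured by: FP of antibody-bound GDP Alexa 633 tracer, ex 620/em 688 nm / Replicates: singlicate, each compound tested once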
PAFAH1B2 inh: inhibitors of human PAFAH1B2; recombinant PAFAH1B2, FP-rhodamine activity probe, fluorescence polarization; inhibition, % at 3.39 µM; 1.2% of 340,000 active;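 active = inhibition above the mean of all tested compounds plus 3 SD, cut at about 24% in these data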;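 note: 0% = enzyme with DMSO and 100% = wells lacking PAFAH1B2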
Target sequence (P68402 whole entry, looked up): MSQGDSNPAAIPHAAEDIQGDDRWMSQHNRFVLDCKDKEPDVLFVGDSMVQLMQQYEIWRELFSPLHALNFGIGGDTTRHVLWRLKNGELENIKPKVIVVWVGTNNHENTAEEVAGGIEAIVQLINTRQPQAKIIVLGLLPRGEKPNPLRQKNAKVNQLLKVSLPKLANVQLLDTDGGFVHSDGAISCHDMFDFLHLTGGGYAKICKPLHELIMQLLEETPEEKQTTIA
PAFAH2 FP inh: inhibitors of human PAFAH2 | AID 492956 | 0.99% of 340,000 active | recombinant PAFAH2, FP-rhodamine activity probe, fluorescence polarization | inhibition, % at 3.39 µM | Q99487;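 active = inhibition above the mean over all tested compounds plus 3 SD, cut at about 30% in these data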;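 note: inhibitors block probe labeling of enzyme so polarization drops; 0% = enzyme with DMSO and 100% = wells lacking PAFAH2 protein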
PAFAH1B3 inh: blocks human PAF acetylhydrolase 1B catalytic subunit 3. AID 492972. Q15102. inhibition, % at 3.39 µM. 0.28% of 340,000 active. recombinant PAFAH1B3, FP-rhodamine probe, fluorescence polarization;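 active = inhibition above the screen-wide average of all tested compounds plus 3 SD, cut at about 25% in these data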;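 note: 0% = enzyme with DMSO only and 100% = wells lacking PAFAH1B3 protein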
ASAP1 GAP inh: blocks human ASAP1-stimulated Arf1 GTP hydrolysis; Q9ULH1; GDP FP detection; inhibition, % at 16.5 µM; 0.19% of 360,000 active; AID 624377; in the data active = inhibition above about 25%;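 note: 0% = vehicle with enzyme and substrate and 100% = no enzyme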
Target sequence (Q9ULH1 325-724 limits assumed): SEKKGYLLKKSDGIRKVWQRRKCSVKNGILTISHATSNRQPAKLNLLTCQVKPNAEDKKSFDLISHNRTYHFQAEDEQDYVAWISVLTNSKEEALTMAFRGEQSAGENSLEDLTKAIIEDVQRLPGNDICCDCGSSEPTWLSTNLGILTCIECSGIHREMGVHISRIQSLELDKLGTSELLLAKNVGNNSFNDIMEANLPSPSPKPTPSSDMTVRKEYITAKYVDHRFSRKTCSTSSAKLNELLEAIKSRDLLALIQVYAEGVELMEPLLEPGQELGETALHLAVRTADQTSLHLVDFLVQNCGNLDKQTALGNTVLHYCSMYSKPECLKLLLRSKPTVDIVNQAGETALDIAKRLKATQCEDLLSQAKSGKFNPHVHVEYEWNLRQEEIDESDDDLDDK
pPAFAH FP inh: pPAFAH (human) enzyme inhibition | Q13093 | recombinant pPAFAH, FP-rhodamine probe fluorescence polarization | inhibition, % at 3.39 µM | 1.5% of 330,000 active | AID 463082;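 active = inhibition above the mean inhibition across the screen plus 3 SD, cut at about 25% in these data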;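 note: inhibitors block binding of the rhodamine activity-based probe so polarization drops; 0% = enzyme with DMSO and 100% = wells lacking pPAFAH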
pPAFAH confirm: confirmation of human plasma PAF acetylhydrolase (pPAFAH) inhibitors; shares compounds with pPAFAH FP inh; recombinant pPAFAH, FP-Rh probe fluorescence polarization; inhibition, % at 3.39 µM; 72% of 2,300 active; AID 463230;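 active = mean inhibition of the triplicate above the hit cutoff set for the earlier primary screen, cut at about 25% in these data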;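 note: 0% = enzyme with DMSO and 100% = wells lacking pPAFAH enzyme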
An asterisk follows results filed as active; / = no result shown.

SMILES	ARFGAP1 inhibitor	PAFAH1B2 inh	PAFAH2 FP inh	PAFAH1B3 inh	ASAP1 GAP inh	pPAFAH FP inh	pPAFAH confirm
COc1ccc(Nc2oc(COc3ccc(Cl)cc3)nc2C#N)cc1	13	16	8	10	-8	9	/
N#CCOC(=O)c1sccc1-n1cccc1	1	11	-14	10	-7	-2	/
CN(C)c1cccc(NC(=O)c2cccc3ccccc23)c1	-10	4	13	14	-1	7	/
Cc1ccc(C)c(NS(=O)(=O)c2ccc3[nH]c(=O)oc3c2)c1	4	3	4	3	-7	42*	12
Cc1nn(-c2ccccc2)c2sc(-c3n[nH]c(=S)o3)cc12	-3	4	19	9	3	52*	69*
CCn1c2ccccc2c2cc(NC(=O)c3ccc(Br)o3)ccc21	-4	0	7	3	1	42*	17
COc1ccc2sc(-c3ccc(N(C)C)cc3)c(C#Cc3cncn3C)c2c1	9	12	6	19	7	42*	38*
CCCC1=Nc2cc(C(=O)NCCCN3CCN(C)CC3)ccc2Sc2ccccc21	5	3	-4	6	8	34*	6
C/C(=N\NC(=O)CN1CCN(S(=O)(=O)c2ccc(C)cc2)CC1)c1cccnc1	0	6	5	6	-20	-4	/
Cc1ccc(NS(=O)(=O)c2ccc(-c3cnc(C4CC4)o3)cc2)c(C)c1	8	2	4	14	-10	53*	46*
O=C(NCCc1ccc2c(c1)OCCO2)c1cccc(S(=O)(=O)N2CCCC2)c1	-7	0	7	9	4	36*	-6
C#CCNc1cc(C)nc2ncnn12	1	-1	8	-6	-2	51*	2
Cc1ccc(NS(=O)(=O)c2cccc(C(=O)NCC3(N(C)C)CCCCC3)c2)cc1	6	8	6	11	6	60*	53*
COc1ccc(CNC(=O)C(c2ccco2)N(C(=O)CNS(=O)(=O)c2ccccc2)c2ccccc2C)cc1 (centres undefined)	6	4	3	7	-13	47*	51*
CCCCN1Cc2c(nc3cc(-c4ccco4)[nH]n3c2=O)C1=O	-1	12	32*	12	1	63*	5
Cn1ccc2cc(NC(=O)Nc3cccnc3)ccc21	12	5	-16	20	9	37*	7
O=C1C(=Cc2ccc(Br)o2)C(=O)c2ccccc21	/	9	71*	18	/	50*	66*
COc1ccc(S(=O)(=O)N2CCN(C(=O)c3cc4c(s3)CCC4)CC2)cc1	1	6	25	13	14	43*	34*
COc1cc(OC)c(C(=O)NC23CC4CC(CC(C4)C2)C3)cc1OC	15	8	1	8	-4	6	/
O=C(CC1Nc2cccc3cccc(c23)NC1=O)Nc1ccc(F)cc1 (centres undefined)	0	6	6	7	1	60*	7
COCCNC(=O)C(=O)c1cc(C)n(-c2ccc([N+](=O)[O-])cc2)c1C	-14	1	1	1	2	36*	28*
COc1cccc2c1C(=O)c1c(O)c3c(c(O)c1C2=O)C[C@@](O)(C(=O)CO)C[C@@H]3O[C@H]1C[C@H](N)[C@H](O)[C@H](C)O1	-1	41*	46*	19	-9	58*	45*
CCCCc1c(-c2ccccc2F)ncn1CCc1ccccc1OC	-1	/	/	/	3	/	/
Cc1ccccc1N/N=C/c1sc(=O)n(Cc2cccc(C(=O)O)c2)c1Cl	17	9	10	10	2	35*	25*
CSC(=S)NN=C(C)c1cccc(C)n1	5	4	0	7	-9	/	/
SMILES	ARFGAP1 inhibitor	PAFAH1B2 inh	PAFAH2 FP inh	PAFAH1B3 inh	ASAP1 GAP inh	pPAFAH FP inh	pPAFAH confirm
CCc1cc(=O)oc2cc(C)c(CN3CCCCC3)c(O)c12	1	0	5	4	-8	47*	9
O=S(=O)(c1ccccc1)N1CCCc2nc(-c3ccc(F)cc3)ccc21	11	/	/	/	6	/	/
Cc1ccc(F)cc1NC(=O)CSc1nnc(CNC(=O)c2ccco2)n1C	-2	1	5	3	-1	4	/
CN(c1ccccc1)S(=O)(=O)c1cccc(C(=O)NCCc2ccc(O)c(O)c2)c1	1	1	8	7	14	37*	43*
CCc1ccc(NC(=O)Nc2cc(C(=O)NCC3CCCO3)ccc2N2CC3CC(C2)c2cccc(=O)n2C3)cc1 (centres undefined)	2	0	18	6	0	87*	94*
Cc1cc(C)c2cc(C#N)c(NCCCN)nc2c1	-7	/	/	/	-1	/	/
C/C(=C\C(=O)c1cccnc1)Nc1ccc(O)cc1	2	0	-3	3	13	38*	-4
CN(C)C1(CNC(=O)c2cccc(S(=O)(=O)NCc3ccccc3)c2)CCCCC1	-5	7	2	0	6	2	/
NC(=O)c1cccc(Nc2nc(C(N)COCc3ccccc3)cs2)n1 (centres undefined)	-3	/	/	/	2	/	/
Oc1ccc(/C=N/Nc2ccnc3cc(Cl)ccc23)cc1O	6	25*	20	54*	-15	36*	45*
OC(c1ccc(F)c(F)c1)c1nc(-c2cccc(F)c2)cs1 (centres undefined)	-4	/	/	/	0	/	/
Cc1cccc(NC(=O)COC(=O)c2nn(-c3ccccc3C(F)(F)F)cc2O)c1C	-6	/	/	/	-4	/	/
COc1cc(C(=O)NCc2nnc(SCC(=O)NCc3ccco3)o2)cc(OC)c1OC	4	-4	4	-4	-9	1	/
Oc1ccc(/C=N/N=C(c2ccccc2)c2ccccc2)c(O)c1O	1	1	3	21	-7	59*	83*

Screening data as filed in PubChem.
